A word on the Kd: it is the concentration at which binding is half-saturated. A higher Kd goes with lower affinity.

Results on seven substances are retold here after article PMC5147544 (Science signaling, 2016).

The target of assay [1] is mouse hypothalamic membranes (Mus musculus, UniProt P30731). The assay is described as follows: Displacement of [125I]Tyr-rPEN binding in mouse hypothalamic membranes. Particulars: [125I]Tyr-rPEN 3 nM, membranes 30 μg, peptide 0 to 10 μM; Fig. 1C.
In assay [2] the target is endogenous mouse GPR83 in brain (hypothalamus, hippocampus, PVN) (mouse (endogenous in hypothalamus, hippocampus)) (UniProt P30731). The assay is described as follows: radioligand binding.
For assay [3] the following is noted: intracerebroventricular administration; cited from earlier work.
For assay [4], the target named is Neuro2A cells (Mus musculus, UniProt P30731). The assay is described as follows: Neurite outgrowth assay. It is filed as cell-based. To be noted: 1 μM peptide, 16 to 20 hours at 37°C, protease inhibitor cocktail; Fig. 3A. A digest of the protocol:
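Neuro2A cells were plated on poly-L-lysine, 20,000 per well, in 10% FBS medium. Next day, in serum-free medium, cells got 1 μM peptide or vehicle with protease inhibitors for 16–20 h at 37°C. Sequential 40× images covered ~300–500 cells, with repeats on different days. Blinded scoring: a cell counted positive if its neurite was longer than twice the cell diameter.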

Assay [5] addresses T1, hGPR83 (Homo sapiens, UniProt Q9NYM4). The assay is described as follows: Displacement of [125I]Tyr-rPEN binding to CHO hGPR83 cell membranes. Particulars: Fig. 4D. The method in brief: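 Membranes were prepared from CHO cells expressing untagged hGPR83 by homogenising in ice-cold 20 mM tris-Cl, 250 mM sucrose, 2 mM EGTA, 1 mM MgCl₂ (pH 7.4), then spinning at 27,000g. Membranes (50 μg) were incubated 1 h at 37°C in 50 mM tris-Cl (pH 7.4) plus protease inhibitors with 3 nM [¹²⁵I]Tyr-rPEN and competitor peptide (0 to 10 μM). Samples were filtered on GF/B, washed three times with ice-cold buffer and counted by scintillation.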
(Displacement assays read how much labelled ligand stays bound in the presence of the test substance.)

For assay [6], the target named is T1, hGPR83. The assay is described as follows: [35S]GTPγS binding in membranes from CHO hGPR83 cells. Particulars: membranes 20 μg; Fig. 4E. It is filed as biochemical. A digest of the protocol:
(§1)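 Membranes (20 μg) were incubated 1 h at 30°C with peptide (0 to 1 μM final), 2 mM GDP and 0.5 nM [³⁵S]GTPγS. Buffer was 50 mM Hepes, 5 mM MgCl₂, 100 mM NaCl, 1 mM EDTA (pH 7.4) with protease inhibitors. Nonspecific binding was taken with 10 μM cold GTPγS, and basal as GDP without ligand. Samples were filtered on GF/B, washed three times with ice-cold 50 mM tris-Cl and counted by scintillation.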

The nature of assay [7]: [35S]GTPγS binding in membranes from control CHO cells. It is filed as biochemical, Chinese hamster. Particulars: membranes 20 μg, CHO alone; Fig. 4E. A digest of the protocol: as §1

T1 sequence (Q9NYM4 17-423): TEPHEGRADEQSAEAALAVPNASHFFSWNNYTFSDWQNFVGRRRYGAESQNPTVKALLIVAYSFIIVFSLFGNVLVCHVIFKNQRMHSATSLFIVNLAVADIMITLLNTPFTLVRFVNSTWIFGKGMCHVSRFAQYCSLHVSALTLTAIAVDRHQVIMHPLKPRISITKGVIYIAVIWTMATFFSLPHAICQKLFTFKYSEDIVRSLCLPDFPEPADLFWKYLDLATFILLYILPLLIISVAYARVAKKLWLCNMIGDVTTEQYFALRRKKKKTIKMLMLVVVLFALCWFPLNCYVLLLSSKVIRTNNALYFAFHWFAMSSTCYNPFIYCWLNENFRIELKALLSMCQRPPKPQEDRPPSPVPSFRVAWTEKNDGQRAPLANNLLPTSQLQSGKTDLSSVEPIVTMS
Neuro2A cells, sequence (P30731 18-423): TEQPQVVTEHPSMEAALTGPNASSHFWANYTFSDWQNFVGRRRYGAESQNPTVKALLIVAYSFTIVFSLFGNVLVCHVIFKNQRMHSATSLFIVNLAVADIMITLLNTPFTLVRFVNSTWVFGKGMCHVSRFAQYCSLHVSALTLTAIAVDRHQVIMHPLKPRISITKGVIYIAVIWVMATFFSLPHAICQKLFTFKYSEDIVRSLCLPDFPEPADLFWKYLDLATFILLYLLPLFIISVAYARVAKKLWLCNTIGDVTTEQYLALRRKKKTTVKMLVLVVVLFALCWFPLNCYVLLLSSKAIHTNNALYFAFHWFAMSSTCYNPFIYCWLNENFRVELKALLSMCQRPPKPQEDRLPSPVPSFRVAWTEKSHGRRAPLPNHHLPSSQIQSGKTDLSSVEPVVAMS
mouse hypothalamic membranes, sequence (P30731 18-423): as above
endogenous mouse GPR83 in brain (hypothalamus, hippocampus, PVN) (mouse (endogenous in hypothalamus, hippocampus)), sequence (P30731 18-423): as above

Turning to LENPSPQAPA [rlittleLEN], in assay [1], the “competition for [125I]Tyr-rPEN binding” value was “did not compete for binding”. With “N-terminally tyrosinated, radioiodinated rat PEN (peptide)”, the Kd in assay [2] was found to be 8 nM. With “PEN: proSAAS-derived peptide PEN, species form not stated at this place (AADHDVGSELPPEGVLGALLRV; PEN; UniProt Q9UHG2 221-242, looked up)”, the “effect on food intake” value in assay [3] is reported as “did not elicit a significant effect”. In the case of “bigLEN: proSAAS-derived peptide bigLEN, species form not stated at this place (LETPAPQVPARRLLPP; Big LEN; UniProt Q9UHG2 245-260, looked up)”, the “effect on food intake” value in assay [3] is reported as “did not elicit a significant effect”. As to “mbigLEN: mouse bigLEN, proSAAS-derived neuropeptide that activates GPR171 (LENPSPQAPARRLLPP; Big LEN; UniProt Q9QXV0 243-258, looked up)”, in assay [4], the number of neurites entry is recorded as “significantly increased”. neuropeptide Y [NPY]: the “displacement of [125I]Tyr-rPEN” value in assay [5] (10 μM NPY, not significant (one-way ANOVA, P = 0.37)) was ~ 20%; in assay [5] (NPY at concentrations below 1 μM, [125I]Tyr-rPEN 3 nM, membranes 50 μg), “did not displace”. Moreover, the GTPγS binding entry in assay [6] and in assay [7] was “small increase” each time. As to “rSAAS: rat SAAS, proSAAS-derived peptide (ARPVKEPRSLSAASAPLAETSTPLRL; Big SAAS; UniProt Q9QXU9 34-59, looked up)”, the number of neurites result in assay [4] was “significantly increased”.
